According to ChEMBL document CHEMBL2062435, “Synthesis and in vitro antibacterial activity of gemifloxacin derivatives containing a substituted benzyloxime moiety” (2012):

What was measured:
Assay type in all cases: functional
Staphylococcus aureus [1] = assay: Ratio of levofloxacin MIC to compound MIC for extended spectrum beta-lactamases-producing methicillin-sensitive Staphylococcus aureus 10-14 after 18-24 hrs by two-fold serial dilution method
Method in brief: (§1)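 MICs were determined by the standard twofold serial dilution method on agar media against the test strains, with levofloxacin run as a reference. MIC is the lowest concentration giving complete inhibition of bacterial growth after 18–24 h incubation at 35 °C. The ratio is levofloxacin MIC divided by test-compound MIC.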

Staphylococcus aureus [2] = assay: Ratio of gemifloxacin MIC to compound MIC for Staphylococcus aureus ATCC […] after 18-24 hrs by two-fold serial dilution method
Escherichia coli [3] = assay: Antimicrobial activity against Escherichia coli 10-2 after 18-24 hrs by two-fold serial dilution method
Method in brief: (§2)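 Agar-medium twofold serial dilution against Gram-positive and Gram-negative strains; MIC taken as the lowest compound concentration giving complete inhibition of bacterial growth after incubation at 35 °C for 18-24 h.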

Staphylococcus aureus [4] = assay: Antimicrobial activity against extended spectrum beta-lactamases-producing methicillin-resistant Staphylococcus aureus 10-11 after 18-24 hrs by two-fold serial dilution method
Method in brief: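 Agar twofold serial dilution MIC against clinical isolates. MIC was taken as the lowest concentration giving complete inhibition of bacterial growth after incubation at 35 °C for 18-24 h.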

Streptococcus pneumoniae [5] = assay: Ratio of levofloxacin MIC to compound MIC for extended spectrum beta-lactamases-producing Streptococcus pneumoniae 10-4 after 18-24 hrs by two-fold serial dilution method; method in brief: as §1
[6] = system: Staphylococcus epidermidis; assay: Ratio of gemifloxacin MIC to compound MIC for extended spectrum beta-lactamases-producing methicillin-sensitive Staphylococcus epidermidis 10-13 after 18-24 hrs by two-fold serial dilution method
Pseudomonas aeruginosa [7] = assay: Antimicrobial activity against extended spectrum beta-lactamases-producing Pseudomonas aeruginosa 10-5 after 18-24 hrs by two-fold serial dilution method; method in brief: as §2
[8] = system: Staphylococcus epidermidis; assay: Ratio of gemifloxacin MIC to compound MIC for extended spectrum beta-lactamases-producing methicillin-sensitive Staphylococcus epidermidis 10-15 after 18-24 hrs by two-fold serial dilution method
Staphylococcus aureus [9] = assay: Ratio of levofloxacin MIC to compound MIC for extended spectrum beta-lactamases-producing methicillin-sensitive Staphylococcus aureus 10-13 after 18-24 hrs by two-fold serial dilution method; method in brief: as §1
Enterococcus faecium [10] = assay: Ratio of gemifloxacin MIC to compound MIC for Enterococcus faecium 10-5 after 18-24 hrs by two-fold serial dilution method
[11] = system: Staphylococcus epidermidis; assay: Ratio of levofloxacin MIC to compound MIC for extended spectrum beta-lactamases-producing methicillin-sensitive Staphylococcus epidermidis 10-15 after 18-24 hrs by two-fold serial dilution method; method in brief: as §1
Streptococcus pneumoniae [12] = assay: Antimicrobial activity against extended spectrum beta-lactamases-producing Streptococcus pneumoniae 10-4 after 18-24 hrs by two-fold serial dilution method; method in brief: as §2
Klebsiella pneumoniae = assay: Antimicrobial activity against Klebsiella pneumoniae 10-2 after 18-24 hrs by two-fold serial dilution method; method in brief: as §2
[13] = system: Staphylococcus epidermidis; assay: Antimicrobial activity against extended spectrum beta-lactamases-producing methicillin-sensitive Staphylococcus epidermidis 10-11 after 18-24 hrs by two-fold serial dilution method; method in brief: as §2
Staphylococcus aureus [14] = assay: Ratio of gemifloxacin MIC to compound MIC for extended spectrum beta-lactamases-producing methicillin-sensitive Staphylococcus aureus 10-14 after 18-24 hrs by two-fold serial dilution method
Escherichia coli [15] = assay: Antimicrobial activity against Escherichia coli 10-3 after 18-24 hrs by two-fold serial dilution method; method in brief: as §2
Pseudomonas aeruginosa [16] = assay: Antimicrobial activity against extended spectrum beta-lactamases-producing Pseudomonas aeruginosa 10-18 after 18-24 hrs by two-fold serial dilution method; method in brief: as §2
Escherichia coli [17] = assay: Antimicrobial activity against Escherichia coli ATCC 25922 after 18-24 hrs by two-fold serial dilution method; method in brief: as §2
Enterococcus faecium [18] = assay: Antimicrobial activity against Enterococcus faecium 10-5 after 18-24 hrs by two-fold serial dilution method; method in brief: as §2
Enterococcus faecalis = assay: Ratio of levofloxacin MIC to compound MIC for Enterococcus faecalis 10-7 after 18-24 hrs by two-fold serial dilution method
Streptococcus pneumoniae [19] = assay: Antimicrobial activity against extended spectrum beta-lactamases-producing Streptococcus pneumoniae 10-1 after 18-24 hrs by two-fold serial dilution method; method in brief: as §2
[20] = system: Staphylococcus epidermidis; assay: Antimicrobial activity against methicillin-resistant Staphylococcus epidermidis clinical isolate after 18-24 hrs by two-fold serial dilution method

`COc1ccc(OC)c(CO/N=C2\CN(c3nc4c(cc3F)c(=O)c(C(=O)O)cn4C3CC3)CC2CN)c1.CS(=O)(=O)O` (racemic) showed a Ratio (Staphylococcus aureus [1]) of 8, a Ratio (Staphylococcus aureus [2]) of 2 and an MIC (Escherichia coli [3]) of over 128 µg/mL. For the same molecule, the MIC (Staphylococcus aureus [4]) was 1 µg/mL, the Ratio (Streptococcus pneumoniae [5]) was 8 and the Ratio [6] was 2. It also gave an MIC (Pseudomonas aeruginosa [7]) of over 128 µg/mL, a Ratio [8] of 2 and a Ratio (Staphylococcus aureus [9]) of 8. It also gave a Ratio (Enterococcus faecium [10]) of 2, a Ratio [11] of 8 and an MIC (Streptococcus pneumoniae [12]) of 0.015 µg/mL. It also gave an MIC (Klebsiella pneumoniae) of over 128 µg/mL, an MIC [13] of 0.25 µg/mL and a Ratio (Staphylococcus aureus [14]) of 2. It also gave an MIC (Escherichia coli [15]) of over 128 µg/mL, an MIC (Pseudomonas aeruginosa [16]) of over 128 µg/mL and an MIC (Escherichia coli [17]) of 0.06 µg/mL. The MIC (Enterococcus faecium [18]) was 4 µg/mL, the Ratio (Enterococcus faecalis) was 8 and the MIC (Streptococcus pneumoniae [19]) was 0.06 µg/mL. It also gave an MIC50 [20] of 0.25 µg/mL and an MIC90 [20] of 4 µg/mL.
